CAL PDZ FP-1 – inhibitors of human CAL PDZ peptide binding | Q9HD26 | purified CAL PDZ, TMR-peptide fluorescence polarization, 1 h | inhibition, % at 20 µM | 0.02% of 330,000 active | AID 504414;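 active = highest replicate inhibition of at least 40%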;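 note: plate controls were DMSO neutral control wells for no effect and unlabeled competitor peptide control wells for full effect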
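Material: tagged CAL PDZ domain; buffer or medium: 25 mM sodium phosphate pH 7.4, 150 mM NaCl, TCEP, IgG, Thesit; compound dosing: single point, 20 µM; schedule: 1 h incubation at room temperature before polarization reading; measured by: FP readout, S and P plane fluorescence; read-out basis: percent inhibition from loss of millipolarization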
ALR H2O2 inh – inhibitors of human sulfhydryl oxidase ALR; P55789; purified ALR, DTT oxidation, H2O2 HRP-luminol luminescence; inhibition, % (concentration not given with the values); 3.8% of 290,000 active;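 active = mean replicate inhibition above about 79%, with every replicate also reaching it, limit read from the data; inconclusive = only one of the two criteria met; inactive = mean below limit and not every replicate reaching it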
Target sequence (P55789 whole entry, looked up): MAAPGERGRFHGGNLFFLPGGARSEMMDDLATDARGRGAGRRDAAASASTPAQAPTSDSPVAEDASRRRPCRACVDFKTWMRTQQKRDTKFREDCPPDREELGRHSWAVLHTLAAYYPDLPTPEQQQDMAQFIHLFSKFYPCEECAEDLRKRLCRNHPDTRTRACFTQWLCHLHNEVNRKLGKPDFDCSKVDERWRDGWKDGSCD
DYRK1A inh – Dyrk1A (rat) kinase inhibition; 0.43% of 310,000 active; AID 504441; inhibition, % at 12.5 µM; Q63470; ADP-Glo luminescence, NFATc1 peptide; in the data active = inhibition above about 50%;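 note: plate controls were vehicle with enzyme for no effect and no enzyme for full effect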
Rtt109 HAT inh – C. albicans Rtt109 histone acetyltransferase inhibition; Q5AAJ8; purified Rtt109/Vps75, ThioGlo CoA-SH fluorescence, 4 h; inhibition, % at 34.9 µM; 0.16% of 330,000 active; AID 540336;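 active = inhibition of at least 50% in every replicate; inconclusive = best replicate reaches 50% inhibition but some replicates fall short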
CAL PDZ FP-2 – inhibitors of human CAL PDZ peptide binding. Q9HD26. purified CAL PDZ, TMR-peptide fluorescence polarization, 1 h. inhibition, % at 24.9 µM. 0.92% of 300,000 active. AID 602252;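 active = mean inhibition of at least 30% with at least half of replicates also reaching 30%; inconclusive = no clear call, values can overlap the other calls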;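 note: 0% = DMSO neutral control and 100% = excess unlabeled competitor peptide PRC23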
Numbers without * were called inactive. Compounds with a hit are over-represented: about 4.3% of the library has one in this group of screens.

Screening Nc1ccc(NC(=O)c2cccs2)cc1 returned CAL PDZ FP-1 -0.1, ALR H2O2 inh 98.4*, DYRK1A inh -3.0 and Rtt109 HAT inh -15.3.
`Cc1cc(C)n(CC(O)CN2c3ccccc3Sc3ccccc32)n1` (stereo not drawn) gave CAL PDZ FP-1 -2.3, ALR H2O2 inh 99.2*, DYRK1A inh 11.9, Rtt109 HAT inh 18.4 and CAL PDZ FP-2 -1.8.
For Cn1c(-c2ccccc2)n[nH]c1=S the results were CAL PDZ FP-1 -0.2, ALR H2O2 inh 92.6*, DYRK1A inh -3.1, Rtt109 HAT inh 2.0 and CAL PDZ FP-2 -3.2.
CCN(CC(=O)Nc1c(F)cccc1F)C(=O)CCCNC(=O)c1ccc(Cl)cc1 was read as CAL PDZ FP-1 -1.6, ALR H2O2 inh -13.9, DYRK1A inh -3.5, Rtt109 HAT inh -1.3 and CAL PDZ FP-2 -3.1.
COC(=O)c1sccc1NC(=O)CC1C(=O)NCCN1C(=O)Nc1ccc(C(F)(F)F)cc1 (stereo not drawn) was read as CAL PDZ FP-1 -0.3, ALR H2O2 inh -5.9, DYRK1A inh -0.3, Rtt109 HAT inh 3.4 and CAL PDZ FP-2 7.7.
Cc1ccc2c(c1)C(c1ccccc1)N(C(=O)c1c(F)cccc1Cl)CC(=O)N2 (stereo not drawn) was read as CAL PDZ FP-1 -0.6, ALR H2O2 inh -15.5, DYRK1A inh 2.3, Rtt109 HAT inh 4.7 and CAL PDZ FP-2 -6.9.
Screening CC(C)[C@H](NC(=O)c1ccc(Br)cc1)C(=O)NC1CCCCC1 returned CAL PDZ FP-1 0.4, Rtt109 HAT inh 2.8 and CAL PDZ FP-2 86.0*.
For Cc1ccc(CC(=O)NCc2ccc3c(c2)OCO3)cc1 the results were CAL PDZ FP-1 -2.5, ALR H2O2 inh 0.3, DYRK1A inh 0.6, Rtt109 HAT inh -10.3 and CAL PDZ FP-2 2.3.
COC(=O)c1sc(-c2ccc(Cl)cc2)cc1NC(=O)/C=C/C(=O)O was read as CAL PDZ FP-1 -2.5, ALR H2O2 inh 83.9*, DYRK1A inh -4.3 and Rtt109 HAT inh -0.2.
Screening OC(CN1CCCCCC1)CN(c1ccccc1)c1ccccc1 (stereo not drawn) returned CAL PDZ FP-1 1.7, ALR H2O2 inh 99.0*, Rtt109 HAT inh 5.4 and CAL PDZ FP-2 1.2.
For C=CC[n+]1c(-c2ccc(C)cc2)csc1Nc1c(C)n(C)n(-c2ccccc2)c1=O the results were CAL PDZ FP-1 -2.5, ALR H2O2 inh 98.7*, DYRK1A inh -7.7, Rtt109 HAT inh 16.5 and CAL PDZ FP-2 1.2.
Screening COc1ccc(CNc2nc3ccccc3n2CCN2CCCCC2)cc1 returned CAL PDZ FP-1 0.5, ALR H2O2 inh 96.8*, DYRK1A inh 0.4, Rtt109 HAT inh 0.4 and CAL PDZ FP-2 -2.7.
`CCC1CCCCN1C(=O)Nc1cc(Cl)ccc1OC` (stereo not drawn) gave CAL PDZ FP-1 -2.0, ALR H2O2 inh 0.3, DYRK1A inh 0.9, Rtt109 HAT inh 9.0 and CAL PDZ FP-2 0.4.
`Cc1ccc(C(=O)N(Cc2nc(-c3ccc(C)cc3)no2)C(C)C)cc1` gave CAL PDZ FP-1 -0.3, ALR H2O2 inh 11.3, DYRK1A inh -0.5, Rtt109 HAT inh -6.6 and CAL PDZ FP-2 1.7.
CCCCCCSc1nc(O)c(C2OC(=O)c3c2ccc(OC)c3OC)c(=O)n1CC (stereo not drawn) was read as CAL PDZ FP-1 -0.3, ALR H2O2 inh 97.8*, DYRK1A inh 2.3, Rtt109 HAT inh 15.3 and CAL PDZ FP-2 -1.1.
O=S(=O)(Nc1ccccn1)c1cc(Cl)ccc1Cl was read as CAL PDZ FP-1 -0.5, ALR H2O2 inh -15.7, DYRK1A inh -6.1, Rtt109 HAT inh 2.4 and CAL PDZ FP-2 -1.5.
For CC(=O)c1ccccc1NC(=O)CSCc1nc2sc(C)c(C)c2c(=O)[nH]1 the results were CAL PDZ FP-1 -2.6, DYRK1A inh 2.3, Rtt109 HAT inh 3.0 and CAL PDZ FP-2 -5.1.
For Cc1ccc(NC(=O)c2ccc3c(SCC(=O)O)c4c(nc3c2)CCCC4)c(Br)c1 the results were CAL PDZ FP-1 -1.5, ALR H2O2 inh 90.2*, DYRK1A inh -1.4 and Rtt109 HAT inh -12.5.
CC(NC(=O)CCCCCNC(=O)N1CCn2c1nc1ccccc12)c1ccccc1 (stereo not drawn) was read as CAL PDZ FP-1 -0.6, ALR H2O2 inh 91.6*, DYRK1A inh -6.2, Rtt109 HAT inh 8.2 and CAL PDZ FP-2 7.8.

Screening results as filed in PubChem BioAssay.
